Data: paper PMC9063861 (RSC Advances, 2019)

Key:
[1] = target: T1, Horseradish peroxidase (HRP) (Armoracia rusticana, UniProt P00433); test: Kinetics of the oxidation of flavones catalyzed by HRP; assay type: biochemical
T1 sequence (P00433 31-338 limits assumed): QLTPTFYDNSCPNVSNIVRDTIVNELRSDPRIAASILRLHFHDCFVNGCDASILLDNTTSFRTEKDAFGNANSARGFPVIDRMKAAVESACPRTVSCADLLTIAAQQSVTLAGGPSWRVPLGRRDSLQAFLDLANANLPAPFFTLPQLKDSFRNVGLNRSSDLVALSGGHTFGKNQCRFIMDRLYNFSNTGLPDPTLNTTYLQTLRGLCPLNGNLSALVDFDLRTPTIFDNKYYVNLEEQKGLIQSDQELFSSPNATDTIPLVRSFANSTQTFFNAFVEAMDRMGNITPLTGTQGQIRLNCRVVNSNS
How it was run: (§1)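 Horseradish peroxidase, >250 U mg−1. Oxidation products were quantified by LC-MS/MS using ESI in negative mode with multiple reaction monitoring. The mobile phase was acetonitrile–0.1% formic acid (aq) at 450 μL min−1. Nitrogen served as curtain and collision gas, at 13 and 6 psi respectively.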

[2] = target: Laccase from Trametes versicolor; test: Kinetics of the oxidation of flavones catalyzed by laccase; assay type: biochemical
How it was run: as §1, with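 “Laccase from Trametes versicolor, 120” for “Horseradish peroxidase, >250”, “g−1.” for “mg−1.”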

## O=C(/C=C/c1ccc(O)cc1)c1ccc(O)cc1O [compound 12, isoliquiritigenin]
[1]
  kinetic model of oxidation by HRP: substrate inhibition kinetics
[2]
  kinetic model of oxidation by laccase: Hill-kinetic model

## O=C1C[C@@H](c2ccc(O)cc2)Oc2cc(O)cc(O)c21 [compound 8, naringenin]
[1]
  kinetic model of oxidation by HRP: substrate inhibition kinetics

## O=c1c(-c2ccc(O)cc2)coc2cc(O)ccc12 [compound 10, daidzein]
[1]
  kinetic model of oxidation by HRP: Hill kinetic model
[2]
  kinetic model of oxidation by laccase: Hill-kinetic model

## O=c1cc(-c2ccc(O)cc2)oc2cc(O)cc(O)c12 [compound 1, apigenin]
[1]
  kinetic model of oxidation by HRP: Hill kinetic model
[1]; formation of the named product
  K m: 0.1635 mM
  n (Hill kinetic model): 2.944

## O=c1c(O)c(-c2ccc(O)cc2)oc2cc(O)cc(O)c12 [compound 5, kaempferol]
[2]
  kinetic model of oxidation by laccase: substrate inhibition kinetic model
[2]; formation of the named product
  K m: 8.288 ± 0.401 mM
[2]; read-out: Ki (inhibitory effect on laccase)
  Ki: 1660 µM
